Data from the EternaBench riboswitch data.

Test system: MS2 coat protein
Test: apparent Kd, MS2 coat protein; higher = weaker binding; RNA-MaP array; FMN 200 µM where present
In short: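 The titrant was SNAP-549-labelled MS2 coat protein, run from 0.7 or 1.5 nM in doubling steps to 3 µM. It was applied to designs transcribed by stalled E. coli RNA polymerase on Illumina sequencing-chip clusters, without ligand first and then with constant ligand, in 100 mM Tris-HCl pH 7.5, 80 mM KCl, 4 mM MgCl2, BSA, DTT, yeast tRNA and Tween-20. The apparent Kd is the median of filtered per-cluster binding-curve fits, with green signal normalised to red-channel RNA signal and control-cluster median Fmax.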

[1] = designed as: ON switch for flavin mononucleotide, no ligand
[2] = ligand present: flavin mononucleotide, designed as: ON switch for flavin mononucleotide
[3] = designed as: OFF switch for flavin mononucleotide, no ligand
[4] = ligand present: flavin mononucleotide, designed as: OFF switch for flavin mononucleotide

Sequence	apparent Kd [1] [nM]	apparent Kd [2] [nM]	apparent Kd [3] [nM]	apparent Kd [4] [nM]
AAAACAUGAGGAUCACCCAUGUAAAGAUCGGUUGAUGAAGGUGAGGAUAUACAAAACUUUAUGGAGUAGAAGGCACUGGGUUGA	109	59.3		
GCUGCUAUCGCAGGAUAUUACAUGGGAAAUAAAACAUGAGGAUCACCCAUGUAAAAUAUCGUAAAUAAGAAGGGCGAUAGCAGC	84.6	1180		
AUAUGAUAGAUAGGAUAUACUGAGGUUGAAUGGGUAGAAGGAUCGAUAGGGAAGACUACAUGAGGAUCACCCAUGUUGUGGAUU	88.4	52.6		
CUCUGACAUGAGGAUCACCCAUGUGAGGAUAUGAUGCAGCAGUGGUCUACGCUGUGCAUCAGAAGGCACAUGUG			101	33.4
UAUAAGUCUCAUGUAACAUGAGGAUCACCCAUGUCAUAUUGUAGAAGGAUGAUAAUAUGUAUAUCAUAGGAUAUACUAUAUGUU			20.9	19.6
GGAUGGACCCAGAAGGGCAGAUCCCGAGGAAUUUGAGAUGAGCGGAUAUGUAGGAUAUGGGUGGACAUGAGGAUCACCCAUGUC	176	42.6		
AAGUCAGCAGGAUAUGCGAUGUUGGGCUAGGUAGCGUGACCACAUGAGGAUCACCCAUGUAGAAGGGCUGGCUA			33.4	34.4
AAGGGACAUGAGGAUCACCCAUGUGAGGAUAUGCUAUGGAAAAUAAAAAAUAAACAUAGCAGAAGGCAUAAAAA			64.9	97
GCUAGGAUGUGAGGAUAUGCUGAGGAUACUUCAGCAGAAGGCACAUGAGGAUCACCCAUGUACACUUAUCAUAAAUACCCUAGC			12.7	16.2
ACAUGAGGAUCACCCAUGUGAACAUAGGAUAUUGGUGAUCAGGCGUGUUAUACAGGAUAGGUCUGCGAGAAGGGUGUACGUUGC	367	71.7		
GUUUUUUCUCAUGUACAUGAGGAACAUGAGGAUCACCCAUGUAGAAGGAAUUUUUUUAAGUUUAGUUAGGAUAUACAUAUAUUG			48.8	28.6
CUUUCGUGAGGAUAUGUGGCUUCGAUCGUGAGAUCGAAGCUACAGAAGGCACAUGAGGAUCACCCAUGUUCCUC			38.5	544
AAACAUGUCCGAGGAUAUCUGGAAACAUUUUCAAGAGAAGGCGGACAUGAGGAUCACCCAUGUCUCUCCUCAUCAACUACAUAU			8.09	59.4
UAGAAGUCAGGAUAUCCAGCUCGUCACUUGCGUGAUGAGUUGGAGAAGGGACAUGAGGAUCACCCAUGUAAAGA			61.9	57.8
GCAGCGCCUGACAUGAGGAUCACCCAUGUUCCAUUGUUGAGUCAGGAUAUAGUCUAGAAACUAGACUAGAAGGGAUAUGCUGCU	70.2	50.8		
GUUAAGGUAGGAUAUACGAUAAUAUAGGGUAGAUAUAUAACACAUGAGGAUCACCCAUGUAGAAGGACCAAGUG			41.5	170
ACAUGCAAGUAGAAGGUCGGAUAUUUUGAUAACGAAGGAUAUACAGAAUCAUAUCCACAUGAUAACAUGAGGAUCACCCAUGUA			15.2	15
GCGUACAUAUCAGGAUAUCAUAUAAUUGUUUAACUCAGUGUAUACAUGAGGAUCACCCAUGUUCUUGAGAAGGGAUAUGUACGC			9.08	9.76

Sequence	apparent Kd [1] [nM]	apparent Kd [2] [nM]	apparent Kd [3] [nM]	apparent Kd [4] [nM]
CCAGCAACAUGAGGAUCACCCAUGUAGGAUAUCGCUAUUGUAAUCAUGAAACAUGAUUACAAUAGCGAGAAGGACAUAUGCUUU			11	12
UAGGUUCGAGGAUAUACAUAGAUACAGAUACAUGUAGACGUACAUGAGGAUCACCCAUGUAGAAGGCGAAUAUA			80.9	186
UGUCGGAGCAGAGGAUAUUACAUGAGGAUCACCCAUGUAUGAACCAAUAGCUGGAAACAGCAAUGUAAGAAGGCUGCUGCGACA			12.8	182
UUUAUGUCAGGAUAUACAUGAGGAUCACCCAUGUAUAUCUUAAAGUAUACAUGGAAAUGUAGAAGGGACGUCCU			15.1	17.1
GUGCUGCAACGGUGCACGAGACAUGAGGAUCACCCAUGUGACAGAAGGGACUUGUUAAAGGUAGGUCAGGAUAUGUCUUAAAAG	191	53.1		
GGACAUGUCGUCUACAUGAGGAUCACCCAUGUCGAUAGACAUGAGGAUAUCGAUAAGAAUUGUAUCGAGAAGGCAUGCAGGUCC	19.8	21.6		
CGCAAACAUGAGGAUCACCCAUGUCAUUGUGGUCAAGGAUAUGGGUUCCUAAAUGGAACACCAGAAGGUGAAAAGA	164	33.5		
GGCGACCUAGGAUAUACAUGAGGAUCACCCAUGUUUAUCUAAUAGAUGAAGACGGGUUGUAGAAGGAGGAAAAU			15.6	19.4
GAAAGGGCAGGAUAUGCAGAGAGAGAGAGAGAGAGAAAAAAACAUGAGGAUCACCCAUGUAGAAGGGCCGAAAG			34.8	39.1
UAGUAUAAGGGCAUUAAACAUGAGGAUCACCCAUGUACGUUAGAGGAUAUGCAUUACAGUUGAGAGUAGAAGGUUAGAGAAGGG			44.4	45.3
UGAUAGGACAGAGGAUAUACGUAUAGUUACCUCUACAUGAGGAUCACCCAUGUAGAAGGCUGUCCUAUCUAAGUCGGAAACGAC			4.77	5.78
AGUAGAUCAGGAUAUACAUAAAUGAUAAUUAUGUAAAUUCUACAUGAGGAUCACCCAUGUAGAAGGGAUCUACA			14.4	14
GGUGCGUUUGUGAGGAUAUGCUGGUCCUUGGUUCGGCAGAAGGCACAUGAGGAUCACCCAUGUGGUGUCGCUCC			41.7	139
AAUUUGGAGGGAGGAUAUACAUGAGGAUCACCCAUGUAGCCUAACACGGCUCUCAAUUUCCAAGUGUAGAAGGCCCAACGUGUU			13.6	48.8
CCCGCCCGCCCGCACGCGGAGCGACGAGAAGGUACACAUGAGGAUCACCCAUGUCGAGUGGGAGGUAAGGAUAUUGGACGGCGG	106	93.3		
UCAUGGUAGCAGGAUAUGCUUGUAAUUUUUUUUGCAGAAGGGCUUACAUGAGGAUCACCCAUGUGUUAGGUCUA			32.8	46.7
GCCUAGCCCAAGCCCACGGCAUCACAGGAUAUGCCGAUAACAUGAGGAUCACCCAUGUCAACUCCGCAGAAGGGUGAUAUCGUG	75.9	10		
GGUACUCAAAGAGUACUGAGUCGAACAUGAGGAUCACCCAUGUAGGAUAUGCGAGUUUUGAAUUUGCAGAAGGACAUUUGCAGC			9.34	10.8
